Experimental data from ChEMBL document CHEMBL3526063, “Metabolism and pharmacokinetics of JM6 in mice: JM6 is not a prodrug for Ro-61-8048” (Drug Metab Dispos, 2012).

Legend:
[1] = AUClast in C57BL/6N mouse treated with JM6 (containing <0.4% Ro-61-8048) at 9 mg/kg, po and Ro-61-8048 at 1 mg/kg, po drugs administered via gavage by LC-MS/MS analysis; type: ADME, organism-based; parameters: dose 9 mg/kg, time 0 - last, route oral; conditions: plasma
Summary of the method: (§1)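 Male C57BL/6N mice were dosed by oral gavage at 10 mL/kg with a fine suspension in 10% hydroxypropyl-β-cyclodextrin in 50 mM phosphate buffer, pH 7. Plasma was taken at non-serial time points (n=3 per time point), extracted with 0.1% formic acid in acetonitrile containing diclofenac as internal standard, and quantified by UPLC-MS/MS. Composite non-compartmental parameters came from mean concentrations; AUClast by linear trapezoid, kel from at least three terminal points.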

Mus musculus [2] = experiment: Dose normalised AUC in C57BL/6N mouse treated with JM6 (containing <0.4% Ro-61-8048) at 9 mg/kg, po and Ro-61-8048 at 1 mg/kg, po drugs administered via gavage by LC-MS/MS analysis; type: ADME, organism-based; conditions: in vivo; summary of the method: as §1
Mus musculus [3] = experiment: Dose normalised Cmax in C57BL/6N mouse treated with JM6 (containing <0.4% Ro-61-8048) at 9 mg/kg, po and Ro-61-8048 at 1 mg/kg, po drugs administered via gavage by LC-MS/MS analysis; type: ADME, organism-based; conditions: in vivo; summary of the method: as §1
[4] = Tmax in C57BL/6N mouse treated with JM6 (containing <0.4% Ro-61-8048) at 9 mg/kg, po and Ro-61-8048 at 1 mg/kg, po drugs administered via gavage by LC-MS/MS analysis; type: ADME, organism-based; conditions: in vivo
Summary of the method: (§2)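 Male C57BL/6N mice dosed by oral gavage (10 mL/kg) as fine suspensions in 10% hydroxypropyl-β-cyclodextrin in 50 mM phosphate buffer pH 7; dose formulations verified by LC-MS/MS. Plasma analysed by LC-MS/MS; composite non-compartmental parameters from mean concentrations (n=3 per time point), C0 set to zero. %F = dose-normalised po AUCinf over dose-normalised iv AUCinf, only within linear range.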

[5] = Half life in C57BL/6N mouse treated with JM6 (containing <0.4% Ro-61-8048) at 9 mg/kg, po and Ro-61-8048 at 1 mg/kg, po drugs administered via gavage by LC-MS/MS analysis; type: ADME, organism-based; conditions: in vivo; summary of the method: as §1
[6] = AUClast in C57BL/6N mouse treated with JM6 (containing <0.4% Ro-61-8048) at 10 mg/kg, po and Ro-61-8048 at 0.05 mg/kg, po drugs administered via gavage by LC-MS/MS analysis; type: ADME, organism-based; parameters: dose 10 mg/kg, time 0 - last, route oral; conditions: plasma; summary of the method: as §1
[7] = AUC(infinity) in C57BL/6N mouse treated with JM6 (containing <0.4% Ro-61-8048) at 10 mg/kg, po and Ro-61-8048 at 0.05 mg/kg, po drugs administered via gavage by LC-MS/MS analysis; type: ADME, organism-based; parameters: dose 10 mg/kg, route oral, time infinity; conditions: plasma; summary of the method: as §1
[8] = Oral bioavailability in C57BL/6N mouse treated with JM6 (containing <0.4% Ro-61-8048) at 10 mg/kg and Ro-61-8048 at 0.05 mg/kg drugs administered via gavage by LC-MS/MS analysis; type: ADME, organism-based; conditions: in vivo; summary of the method: as §2
Mus musculus [9] = experiment: Dose normalised Cmax in C57BL/6N mouse treated with JM6 (containing <0.4% Ro-61-8048) at 10 mg/kg, po and Ro-61-8048 at 0.05 mg/kg, po drugs administered via gavage by LC-MS/MS analysis; type: ADME, organism-based; conditions: in vivo; summary of the method: as §1
[10] = AUClast in C57BL/6N mouse treated with JM6 (containing <0.4% Ro-61-8048) at 25 mg/kg, po and Ro-61-8048 at 0.05 mg/kg, po drugs administered via gavage by LC-MS/MS analysis; type: ADME, organism-based; parameters: dose 25 mg/kg, route oral, time 0 - last; conditions: plasma; summary of the method: as §1
[11] = AUClast in C57BL/6N mouse treated with JM6 (containing <0.4% Ro-61-8048) at 50 mg/kg, po and Ro-61-8048 at 0.05 mg/kg, po drugs administered via gavage by LC-MS/MS analysis; type: ADME, organism-based; parameters: dose 50 mg/kg, time 0 - last, route oral; conditions: plasma; summary of the method: as §1
[12] = Metabolic stability in human plasma assessed as half life at 5 uM after 10 to 1440 mins by LC-MS/MS analysis; type: ADME, cell-free
[13] = Apparent permeability from apical to basolateral side in MDCK2 cells at 10 uM after 1 hr by LC-MS/MS analysis; type: ADME, cell-based, Canis lupus familiaris, MDCK-II; conditions: dog
Summary of the method: (§3)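 MDCKII wild-type or MDR1 monolayers were grown 3 days on Transwells after seeding at 2×10^5 cells/well. Compound at 10 µM in HBSS with 25 mM HEPES, pH 7.4, was added apically or basolaterally in duplicate, with Lucifer Yellow as an integrity marker (wells above 100 nm/s rejected).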

MDR1 [14] = experiment: Apparent permeability from apical to basolateral side in MDCK2-MDR1 cells at 10 uM after 1 hr by LC-MS/MS analysis; type: ADME, cell-based, Canis lupus familiaris, MDCK-II; conditions: dog, MDCK-MDR1; summary of the method: as §3
MDR1 [15] = experiment: Efflux ratio of permeability from basolateral to apical side over apical to basolateral side in MDCK2-MDR1 cells at 10 uM after 1 hr by LC-MS/MS analysis; type: ADME, cell-based, Canis lupus familiaris; conditions: dog, MDCK-MDR1
Summary of the method: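 MDCKII wild-type and MDR1 cells grown on Transwells 3 days at 2×10^5 cells/well. Compound 10 μM in HBSS with 25 mM HEPES pH 7.4, added apical or basolateral in duplicate, 1 h at 37 °C. Lucifer Yellow monitored monolayer integrity; wells above 100 nm/s rejected. Both chambers sampled, LC-MS/MS; Papp A>B and B>A, ratio B>A:A>B.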

Mus musculus [16] = experiment: Dose normalised Cmax in C57BL/6N mouse treated with JM6 (containing <0.4% Ro-61-8048) at 25 mg/kg, po and Ro-61-8048 at 0.05 mg/kg, po drugs administered via gavage by LC-MS/MS analysis; type: ADME, organism-based; conditions: in vivo; summary of the method: as §1
Mus musculus [17] = experiment: Dose normalised AUC in C57BL/6N mouse treated with JM6 (containing <0.4% Ro-61-8048) at 50 mg/kg, po and Ro-61-8048 at 0.05 mg/kg, po drugs administered via gavage by LC-MS/MS analysis; type: ADME, organism-based; conditions: in vivo; summary of the method: as §1
Mus musculus [18] = experiment: Dose normalised Cmax in C57BL/6N mouse treated with JM6 (containing <0.4% Ro-61-8048) at 50 mg/kg, po and Ro-61-8048 at 0.05 mg/kg, po drugs administered via gavage by LC-MS/MS analysis; type: ADME, organism-based; conditions: in vivo; summary of the method: as §1
[19] = Metabolic stability in mouse plasma assessed as half life at 5 uM after 10 to 1440 mins by LC-MS/MS analysis; type: ADME, cell-free
[20] = target: Kynurenine 3-monooxygenase (Homo sapiens, UniProt O15229); experiment: Inhibition of human KMO assessed as 3-hydroxykynurenine formation preincubated for 5 mins using 100 uM kynurenine as substrate by LC-MS/MS analysis
Summary of the method: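 Liver mitochondrial KMO preparation (mouse C57 BL/6J, rat Wistar, human) at 0.3 mg protein/mL in 100 mM potassium phosphate pH 7.4 with 200 µM NADPH, 0.4 U/mL G6PDH, 3 mM glucose 6-phosphate. Compound pre-incubated 5 min at 25°C, then 100 µM kynurenine added; 40 min (rodent) or 60 min (human). Stopped with TCA; 3-hydroxykynurenine by LC-MS/MS. IC50 from 8-point 3-fold dilutions (top 3 or 30 µM), triplicates, n≥2 runs.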

[21] = Hepatic extraction ratio in human Hepatocyte at 1 uM after 10 to 90 mins by LC-MS/MS analysis; type: ADME, cell-based; conditions: hepatocytes, read-out: ERH

Chain of Kynurenine 3-monooxygenase (O15229 whole entry): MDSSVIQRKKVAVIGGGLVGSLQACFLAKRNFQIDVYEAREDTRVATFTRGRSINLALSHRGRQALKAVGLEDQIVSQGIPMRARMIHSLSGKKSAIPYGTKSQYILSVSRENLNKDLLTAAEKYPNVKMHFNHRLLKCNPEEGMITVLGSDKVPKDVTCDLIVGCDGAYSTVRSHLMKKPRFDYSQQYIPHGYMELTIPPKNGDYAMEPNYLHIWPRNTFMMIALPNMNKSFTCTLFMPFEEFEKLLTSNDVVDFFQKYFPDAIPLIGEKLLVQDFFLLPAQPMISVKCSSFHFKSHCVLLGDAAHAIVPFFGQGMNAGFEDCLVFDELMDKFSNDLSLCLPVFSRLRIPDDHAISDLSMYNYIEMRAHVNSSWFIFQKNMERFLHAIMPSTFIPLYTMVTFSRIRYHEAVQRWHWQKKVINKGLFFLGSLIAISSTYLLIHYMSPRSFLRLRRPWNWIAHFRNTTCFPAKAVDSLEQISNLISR

AUC(0-t) [1]	AUC/dose (Mus musculus [2])	Cmax/dose (Mus musculus [3])	Tmax [4]	half-life [5]	AUC(0-t) [6]	AUC(0-inf) [7]	bioavailability [8]	Cmax/dose (Mus musculus [9])	AUC(0-t) [10]	AUC(0-t) [11]	half-life at 5 µM [12]	Papp A→B at 1 h, 10 µM (MDR1 [14])	efflux ratio at 1 h, 10 µM (MDR1 [15])	Cmax/dose (Mus musculus [16])	AUC/dose (Mus musculus [17])	Cmax/dose (Mus musculus [18])	half-life at 5 µM [19]	IC50 [20]	hepatic extraction ratio at 1 µM [21]	Compound	also measured
110 µM·h	140000 nM·kg·h/mg	21 µM	0.5 h	4.4 h	4.9 µM·h	5.2 µM·h	80%	11 µM	8.4 µM·h	7.9 µM·h	> 24 h	10 ×10⁻⁶ cm/s	3.2	16 µM	160000 nM·kg·h/mg	160 µM	> 24 h	0.17 µM	0.8	COc1ccc(S(=O)(=O)Nc2nc(-c3cccc([N+](=O)[O-])c3)cs2)cc1OC	Papp A→B at 1 h, 10 µM ([13]; MDCK): 17 ×10⁻⁶ cm/s
1.1 µM·h	130 nM·kg·h/mg	0.11 µM	0.5 h	0.7 h	1.3 µM·h	1.3 µM·h	13%	0.19 µM	4.8 µM·h	9.6 µM·h	> 24 h	0.72 ×10⁻⁶ cm/s	60	0.14 µM	190 nM·kg·h/mg	0.19 µM	> 24 h	11 µM	0.67	COc1ccc(S(=O)(=O)Nc2nc(-c3cccc([N+](=O)[O-])c3)c(CN3CCCCC3)s2)cc1OC	Papp ([13]; mdck-ii, 1 h, 10 µM): 4.7 ×10⁻⁶ cm/s
